The list is not random: actives were taken first. Their share in the collection is about 2.4%.
NadD inh – NadD (S. aureus) enzyme inhibition. purified NadD enzyme, colorimetric absorbance read-out. inhibition, % at 20 µM. 360,000 compounds, 0.78% hits. AID 602399; in the data active means inhibition above about 26%
DNMT1 block – blocks human DNA methyltransferase DNMT1; P26358; DNMT1 molecular beacon, Hinp1I cleavage, fluorescence; inhibition (reported as % activation of signal), % at 10 µM; 360,000 compounds, 0.83% hits; AID 588458; in the data active means inhibition above about 50%
STEP inh – blocks human striatal-enriched tyrosine phosphatase | P54829 | recombinant STEP, OMFP fluorogenic substrate, fluorescence | inhibition, % at 20 µM | 360,000 compounds, 0.25% hits | AID 588621;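 active means inhibition at 20 µM, scaled per plate between control wells, above about 37%, limit read from the data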
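Measure: Control-normalized % inhibition with plate pattern correction | Test system: STEP phosphatase, cell-free reaction | Medium: pH 6.0 Bis-Tris with DTT and Tween 20 | Technique: Fluorescence, 480/540 nm | Times: Reaction 20 min, ambient temperature | Doses: Single compound dose of 20 µM, 1% DMSO final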
LMPTP block – blocks human LMPTP phosphatase. P24666. recombinant LMPTP-A, OMFP fluorogenic substrate, fluorescence intensity. inhibition, % at 20 µM. 360,000 compounds, 0.22% hits. AID 651560;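 active means compounds that cut the enzyme signal by at least half of the control window in the single-dose screen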
Target sequence (P24666 whole entry, looked up): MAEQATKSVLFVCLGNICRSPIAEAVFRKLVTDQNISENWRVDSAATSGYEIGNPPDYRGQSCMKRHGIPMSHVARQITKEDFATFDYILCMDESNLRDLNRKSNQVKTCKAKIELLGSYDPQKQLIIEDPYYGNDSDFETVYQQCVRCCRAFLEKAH
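Assay system: LMPTP-A phosphatase enzyme | Input: 0.625 nM enzyme | Also added: Fluorogenic phosphatase substrate OMFP at 400 µM final | Compound dosing: One test concentration per compound, 20 µM, with 3% DMSO overall | Schedule: 50 min enzyme reaction at room temperature, protected from light | Signal: Fluorescence intensity | Benchmarks: no-enzyme and uninhibited controls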
Scp1 inh – blocks human Scp-1 phosphatase activity; Q9GZU7; Recombinant Scp1, phosphopeptide, malachite green phosphate absorbance; inhibition, % at 20 µM; 340,000 compounds, 0.88% hits;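 active means inhibition above about 50% at 20 µM, limit read from the data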
Target sequence (Q9GZU7 76-261 limits assumed): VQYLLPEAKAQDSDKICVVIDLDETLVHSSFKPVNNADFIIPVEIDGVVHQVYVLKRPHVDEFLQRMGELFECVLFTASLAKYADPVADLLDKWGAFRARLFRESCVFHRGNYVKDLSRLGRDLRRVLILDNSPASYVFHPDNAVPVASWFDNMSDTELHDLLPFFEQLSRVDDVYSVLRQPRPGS
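System: truncated SCP-1 phosphatase (76-261aa); medium: Tris acetate buffer pH 5.5 with MgCl2 and Tween-20; incubation: 45 min room-temperature reaction, 5 min colour, 30 min stabiliser; compound: single 20 µM dose, 1% DMSO; reagent: Phosphorylated 17-residue peptide substrate; read-out: % inhibition at 20 µM; technique: colorimetric free-phosphate detection, absorbance 630 nm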
SUMO1 PPI mod – SUMO1-SIM interaction modulation | inhibition, % at 20 µM | 360,000 compounds, 0.33% hits | AID 602429 | SUMO1 binding to a labelled peptide, TR-FRET, 1 h; in the data active means inhibition above about 37%
Target sequence (P63165 whole entry, looked up): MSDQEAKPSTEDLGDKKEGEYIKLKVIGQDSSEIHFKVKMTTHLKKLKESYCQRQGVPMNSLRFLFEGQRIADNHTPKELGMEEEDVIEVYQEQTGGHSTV
Hits are given with their value.

What do the screens show for `COC(=O)c1cc(S(=O)(=O)N(C)C2CCCCC2)c[nH]1`?
NadD inh: inactive; DNMT1 block: inactive; STEP inh: inactive; LMPTP block: inactive; Scp1 inh: inactive; SUMO1 PPI mod: inactive

How did CC1(OC(=O)c2cccs2)C(=O)C=C2C=C3CCCN3C=C2C1=O (stereo not given) do in these assays?
NadD inh: inactive; DNMT1 block: 100; STEP inh: inactive; LMPTP block: inactive; Scp1 inh: 55; SUMO1 PPI mod: inactive

What do the screens show for `Cc1sc(-n2c(C)cc(/C=C3\SC(=S)NC3=O)c2C)c(C#N)c1C`?
NadD inh: 25; DNMT1 block: inactive; STEP inh: inactive; LMPTP block: inactive; Scp1 inh: inactive; SUMO1 PPI mod: inactive

Results for Cc1c2cc(O)c(=O)cc-2oc2cc(O)c(O)cc12 ?
NadD inh: 52.4; DNMT1 block: 185.6; STEP inh: inactive; LMPTP block: 80.0; Scp1 inh: 71.4; SUMO1 PPI mod: inactive

How did CC(C)Nc1ncnc2[nH]ncc12 do in these assays?
NadD inh: inactive; DNMT1 block: inactive; STEP inh: inactive; LMPTP block: inactive; Scp1 inh: inactive; SUMO1 PPI mod: inactive

How did O=C(O)c1c2c(nc3ccccc13)/C(=C/c1ccc(O)cc1)CC2 do in these assays?
NadD inh: inactive; DNMT1 block: 87; STEP inh: 41; LMPTP block: inactive; Scp1 inh: 62; SUMO1 PPI mod: inactive

How did COc1ccc(C)cc1Nc1n[n+](-c2ccccc2)c(-c2ccc(N(C)C)cc2)s1 do in these assays?
NadD inh: inactive; DNMT1 block: 60; STEP inh: inactive; LMPTP block: inactive; Scp1 inh: inactive; SUMO1 PPI mod: inactive

What do the screens show for `O=C(OCC(=O)N1CCN(C(=O)c2ccco2)CC1)c1cc(-c2ccco2)nc2ccccc12`?
NadD inh: 44; DNMT1 block: 97; STEP inh: 79; LMPTP block: 60; Scp1 inh: 87; SUMO1 PPI mod: inactive

How did Cn1c(=O)n(C)c2cc(N3CCOCC3)c(NC(=O)c3ccc(F)cc3)cc21 do in these assays?
NadD inh: inactive; DNMT1 block: inactive; STEP inh: inactive; LMPTP block: inactive; Scp1 inh: inactive; SUMO1 PPI mod: 49

How did Cc1ccc(NC(=O)c2ccc(OC(=O)CCN3C(=O)c4ccccc4C3=O)cc2)cc1 do in these assays?
NadD inh: inactive; DNMT1 block: 50; STEP inh: inactive; LMPTP block: inactive; Scp1 inh: inactive; SUMO1 PPI mod: inactive

How did COc1ccc(NC(=O)CS(=O)CC(=O)N2CCN(C3CCCC3)CC2)cc1 (stereo not given) do in these assays?
NadD inh: inactive; DNMT1 block: inactive; STEP inh: inactive; LMPTP block: inactive; Scp1 inh: inactive; SUMO1 PPI mod: inactive

Results for CC1(C)Cc2nc3sc4c(=O)n(CC(=O)NCc5ccccc5)cnc4c3cc2CO1 ?
NadD inh: inactive; DNMT1 block: inactive; STEP inh: inactive; LMPTP block: inactive; Scp1 inh: inactive; SUMO1 PPI mod: 43

How did O=C(O)c1ccccc1-c1ccccc1C(=O)Nc1ccc(-c2nc3cc(Cl)ccc3o2)cc1 do in these assays?
NadD inh: inactive; DNMT1 block: inactive; STEP inh: inactive; LMPTP block: inactive; Scp1 inh: inactive; SUMO1 PPI mod: inactive

Results for Cc1n[nH]c(=S)n(NC(=O)/C=C/C(=O)Nn2c(=S)[nH]nc(C)c2=O)c1=O ?
NadD inh: inactive; DNMT1 block: inactive; STEP inh: inactive; LMPTP block: inactive; Scp1 inh: inactive; SUMO1 PPI mod: 67.0

How did CCc1ccc(Nc2n[n+](-c3ccccc3)c(-c3ccc(N(CC)CC)cc3)s2)cc1 do in these assays?
NadD inh: inactive; DNMT1 block: 68; STEP inh: inactive; LMPTP block: inactive; Scp1 inh: inactive; SUMO1 PPI mod: inactive

What do the screens show for `O=[N+]([O-])c1ccc(Cl)c(S(=O)(=O)Nc2ccc(-c3ccc(N4CCCC4)nn3)cc2)c1`?
NadD inh: inactive; DNMT1 block: inactive; STEP inh: inactive; LMPTP block: inactive; Scp1 inh: inactive; SUMO1 PPI mod: inactive

What do the screens show for `CCN(Cc1ccc(OC)c(F)c1)C(C)C(=O)Nc1ccc(S(=O)(=O)N2CCCC2)cc1` (stereo not given)?
NadD inh: inactive; DNMT1 block: inactive; STEP inh: inactive; LMPTP block: inactive; Scp1 inh: inactive; SUMO1 PPI mod: inactive

How did COc1cccc(C2CC(c3cccs3)=NN2C(=O)CSc2nc3c(cnn3-c3ccc(F)cc3)c(=O)[nH]2)c1OC (stereo not given) do in these assays?
NadD inh: 39; DNMT1 block: inactive; STEP inh: inactive; LMPTP block: inactive; Scp1 inh: inactive; SUMO1 PPI mod: inactive

How did CN1CCN(C(=O)c2cnn(-c3ccccc3)c2NC(=O)c2cccs2)CC1 do in these assays?
NadD inh: inactive; DNMT1 block: inactive; STEP inh: inactive; LMPTP block: inactive; Scp1 inh: inactive; SUMO1 PPI mod: inactive

What do the screens show for `COc1ccc(NC(=O)CN2C(=O)/C(=C3\SC(=S)N(CCC(=O)O)C3=O)c3ccccc32)cc1`?
NadD inh: 51; DNMT1 block: inactive; STEP inh: inactive; LMPTP block: 86; Scp1 inh: 97; SUMO1 PPI mod: inactive

Results for NS(=O)(=O)c1ccc(N=Nc2c[nH]c(=O)c(O)c2)cc1 ?
NadD inh: inactive; DNMT1 block: inactive; STEP inh: inactive; LMPTP block: inactive; Scp1 inh: 70; SUMO1 PPI mod: inactive

Results for O=C1c2cccc3c(O)ccc(c23)C(=O)N1c1ccc(Cl)cc1 ?
NadD inh: inactive; DNMT1 block: inactive; STEP inh: inactive; LMPTP block: inactive; Scp1 inh: inactive; SUMO1 PPI mod: inactive

What do the screens show for `Nc1cc2[nH]c(=O)c3ccccc3c2cc1[N+](=O)[O-]`?
NadD inh: inactive; DNMT1 block: inactive; STEP inh: inactive; LMPTP block: inactive; Scp1 inh: inactive; SUMO1 PPI mod: 50

Results for COc1ccc(CNCc2cccc(Oc3ccccc3)c2)cc1 ?
NadD inh: inactive; DNMT1 block: inactive; STEP inh: inactive; LMPTP block: inactive; Scp1 inh: inactive; SUMO1 PPI mod: inactive

Results for COc1cc(C2c3c(-c4cc(Cl)c(C)cc4O)n[nH]c3C(=O)N2Cc2cccnc2)ccc1O (stereo not given) ?
NadD inh: inactive; DNMT1 block: inactive; STEP inh: inactive; LMPTP block: inactive; Scp1 inh: inactive; SUMO1 PPI mod: inactive

Results for Cc1ccc(NC(=O)CN2C(=O)S/C(=C\c3ccc(C(=O)O)cc3)C2=O)cc1 ?
NadD inh: inactive; DNMT1 block: inactive; STEP inh: inactive; LMPTP block: inactive; Scp1 inh: inactive; SUMO1 PPI mod: inactive

How did CCOC(=O)C1(C)CCN1C(=O)c1ccc(C(C)(C)C)cc1 (stereo not given) do in these assays?
NadD inh: inactive; DNMT1 block: inactive; STEP inh: inactive; LMPTP block: inactive; SUMO1 PPI mod: inactive

How did Cc1[nH]n(-c2ccccc2)c(=S)c1C=Nc1cccc([N+](=O)[O-])c1 do in these assays?
NadD inh: inactive; DNMT1 block: inactive; STEP inh: inactive; LMPTP block: inactive; Scp1 inh: 87.0; SUMO1 PPI mod: inactive

Results for Oc1ccc(/C=N/n2c(-c3ccccc3)n[nH]c2=S)cc1Br ?
NadD inh: inactive; DNMT1 block: inactive; STEP inh: inactive; LMPTP block: inactive; Scp1 inh: inactive; SUMO1 PPI mod: inactive

Screening data as filed in PubChem.
